ChEMBL document CHEMBL1165950, “Design and synthesis of new potent anticancer pyrazoles with high FLT3 kinase inhibitory selectivity” (Bioorg Med Chem, 2010)

Experiments:
Type in all cases: functional
SNB-75 [1] = experiment: Cytotoxicity against human SNB75 cells assessed as cell growth at 100 nM after 48 hrs by sulforhodamine B assay; conditions: SNB-75, 48 h, read-out: Activity
HL-60(TB) = experiment: Cytotoxicity against human HL-60(TB) cells assessed as cell growth at 1 uM after 48 hrs by sulforhodamine B assay; conditions: HL-60, 48 h, read-out: Activity
In short: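 NCI 60-cell panel. Cells are grown in RPMI 1640 with 5% FBS and 2 mM L-glutamine, seeded at 5000–40,000 cells/well according to doubling time, and preincubated 24 h. Time-zero plates are TCA-fixed. Compound from DMSO stock is given at five 10-fold or 1/2-log concentrations for 48 h at 37 °C, 5% CO2. Suspension cells are fixed with 80% TCA (final 16%) and SRB-stained, with absorbance at 515 nm. Percent growth is derived from Tz, control and test readings.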

LOX IMVI = experiment: Cytotoxicity against human LOXIMVI cells assessed as cell growth at 10 uM; conditions: read-out: Activity
In short: (§1)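 NCI-60 screen: cells grown in RPMI 1640 with 5% FBS and 2 mM L-glutamine, plated at 5000–40,000 cells/well according to doubling time, and preincubated 24 h at 37 °C, 5% CO2. The single 10 µM dose (DMSO stock) was added, then incubated 48 h. Cells were TCA-fixed and stained with 0.4% SRB, read at 515 nm, and growth % calculated against time-zero and control plates.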

MDA-MB-435 = experiment: Cytotoxicity against human MDA-MB-435 cells assessed as cell growth at 10 uM; conditions: read-out: Activity; in short: as §1
OVCAR-5 [2] = experiment: Cytotoxicity against human OVCAR5 cells assessed as cell growth at 10 uM; conditions: read-out: Activity; in short: as §1
CAKI-1 [3] = experiment: Cytotoxicity against human Caki1 cells assessed as cell growth at 10 uM; conditions: read-out: Activity
In short: (§2)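 Single-dose NCI-60 screen at 10 µM. Cells were grown in RPMI 1640 with 5% FBS and 2 mM L-glutamine, then treated for 48 h at 37 °C. Protein was measured by SRB staining with absorbance at 515 nm. Percentage growth was recorded, and inhibition percentage was calculated as 100 minus growth percentage.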

K562 = experiment: Cytotoxicity against human K562 cells assessed as cell growth at 0.001 uM after 48 hrs by sulforhodamine B assay; conditions: K562, 48 h, read-out: Activity
[4] = Cytotoxicity against human […] cells assessed as cell growth at 0.001 uM after 48 hrs by sulforhodamine B assay; conditions: read-out: Activity
HCT-15 [5] = experiment: Cytotoxicity against human HCT15 cells assessed as cell growth at 1 uM after 48 hrs by sulforhodamine B assay; conditions: HCT-15, 48 h, read-out: Activity
U-251 = experiment: Cytotoxicity against human U251 cells assessed as cell growth at 1 uM after 48 hrs by sulforhodamine B assay; conditions: U-251, 48 h, read-out: Activity
Malme-3M [6] = experiment: Cytotoxicity against human MALME-3M cells assessed as cell growth at 1 uM after 48 hrs by sulforhodamine B assay; conditions: read-out: Activity
HCC 2998 = experiment: Cytotoxicity against human HCC2998 cells assessed as cell growth at 0.01 uM after 48 hrs by sulforhodamine B assay; conditions: HCC 2998, 48 h, read-out: Activity
SK-MEL-28 = experiment: Cytotoxicity against human SK-MEL-28 cells assessed as cell growth at 0.01 uM after 48 hrs by sulforhodamine B assay; conditions: SK-MEL-28, 48 h, read-out: Activity
CAKI-1 [7] = experiment: Cytotoxicity against human Caki1 cells assessed as cell growth at 0.01 uM after 48 hrs by sulforhodamine B assay; conditions: CAKI-1, 48 h, read-out: Activity
COLO 205 [8] = experiment: Cytotoxicity against human COLO205 cells assessed as cell growth at 0.001 uM after 48 hrs by sulforhodamine B assay; conditions: COLO 205, 48 h, read-out: Activity
In short: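 NCI-60 five-dose screen. Cells were grown in RPMI 1640 with 5% FBS and 2 mM L-glutamine, plated at 5000–40,000 cells/well and preincubated for 24 h. Time-zero plates were TCA-fixed. DMSO-solubilized drug was added at five concentrations (10-fold or ½-log serial dilutions) for 48 h at 37 °C, 5% CO2. Cells were TCA-fixed, stained with 0.4% SRB and read at 515 nm. Percent growth used time-zero, control and test absorbances.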

Malme-3M [9] = experiment: Cytotoxicity against human MALME-3M cells assessed as cell growth at 0.001 uM after 48 hrs by sulforhodamine B assay; conditions: read-out: Activity
OVCAR-5 [10] = experiment: Cytotoxicity against human OVCAR5 cells assessed as cell growth at 0.001 uM after 48 hrs by sulforhodamine B assay; conditions: OVCAR-5, 48 h, read-out: Activity
EKVX = experiment: Growth inhibition of human EKVX cells after 48 hrs by sulforhodamine B assay
In short: (§3)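 NCI five-dose SRB assay in RPMI 1640 with 5% FBS and 2 mM L-glutamine. Cells were preincubated 24 h, then exposed 48 h at 37 °C to five concentrations (10-fold or half-log serial dilutions from DMSO stocks). TCA fixation, SRB staining, and absorbance at 515 nm followed. IC50 was taken where [(Ti−Tz)/(C−Tz)]×100 = 50, with Tz as time-zero cell density.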

HCT-15 [11] = experiment: Growth inhibition of human HCT15 cells after 48 hrs by sulforhodamine B assay; conditions: HCT-15, 48 h
In short: (§4)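 NCI 60-cell screen, five-dose mode. Cells grown in RPMI 1640 with 5% FBS and 2 mM L-glutamine and plated at 5000-40,000 cells/well according to doubling time. After 24 h preincubation, a Tz plate was TCA-fixed. Five concentrations (10-fold or 1/2 log dilutions) were applied for 48 h at 37 °C. SRB staining read at 515 nm. IC50 taken from [(Ti-Tz)/(C-Tz)]×100 = 50.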

SNB-75 [12] = experiment: Growth inhibition of human SNB75 cells after 48 hrs by sulforhodamine B assay; conditions: SNB-75, 48 h; in short: as §4
M14 = experiment: Growth inhibition of human M14 cells after 48 hrs by sulforhodamine B assay; conditions: M14, 48 h; in short: as §4
A498 = experiment: Growth inhibition of human A498 cells after 48 hrs by sulforhodamine B assay; conditions: A498, 48 h; in short: as §3
MDA-MB-231 = experiment: Growth inhibition of human MDA-MB-231 cells after 48 hrs by sulforhodamine B assay; conditions: MDA-MB-231, 48 h; in short: as §4
OVCAR-5 [13] = experiment: Cytotoxicity against human OVCAR5 cells assessed as cell growth at 1 uM after 48 hrs by sulforhodamine B assay; conditions: OVCAR-5, 48 h, read-out: Activity
COLO 205 [14] = experiment: Cytotoxicity against human COLO205 cells assessed as cell growth at 10 uM; conditions: read-out: Activity; in short: as §2
COLO 205 [15] = experiment: Cytotoxicity against human COLO205 cells assessed as cell growth at 10 uM after 48 hrs by sulforhodamine B assay; conditions: COLO 205, 48 h, read-out: Activity
[16] = read-out: LC50 (the source's name)

Work on COc1cc(C)cc(-c2c(-c3ccnc(-c4ccc(C(C)=O)cc4)c3)cnn2CC#N)c1 yielded a growth at 0.1 µM (SNB-75 [1]) of 76%, a growth at 1 µM (HL-60(TB)) of 20% and a growth at 10 µM (LOX IMVI) of 58.8%. It also gave a growth at 10 µM (MDA-MB-435) of 10.6%, a growth at 10 µM (OVCAR-5 [2]) of 95% and a growth at 10 µM (CAKI-1 [3]) of 70.4%. The growth at 0.001 µM (K562) was 81%, the growth at 0.001 µM [4] was 95% and the growth at 1 µM (HCT-15 [5]) was 12%. It also gave a growth at 1 µM (U-251) of 4%, a growth at 1 µM (Malme-3M [6]) of 36% and a growth at 0.01 µM (HCC 2998) of 98%. For the same compound, the growth at 0.01 µM (SK-MEL-28) was 94%, the growth at 0.01 µM (CAKI-1 [7]) was 97% and the growth at 0.001 µM (COLO 205 [8]) was 109%. For the same compound, the growth at 0.001 µM (Malme-3M [9]) was 105%, the growth at 0.001 µM (OVCAR-5 [10]) was 85% and the GI50 (EKVX) was 5.8 µM. The TGI (EKVX) was > 100 µM, the CC50 (EKVX; [16]) was > 100 µM and the GI50 (HCT-15 [11]) was 3.14 µM. For the same compound, the TGI (HCT-15 [11]) was > 100 µM, the CC50 (HCT-15 [11]; [16]) was > 100 µM and the GI50 (SNB-75 [12]) was 2.08 µM. The CC50 (SNB-75 [12]; [16]) was > 100 µM, the GI50 (M14) was 1.97 µM and the CC50 (M14; [16]) was > 100 µM. The GI50 (A498) was 2.03 µM, the LC50 (A498) was > 100 µM and the TGI (A498) was > 100 µM. For the same compound, the GI50 (MDA-MB-231) was 3.63 µM, the LC50 (MDA-MB-231) was > 100 µM and the TGI (MDA-MB-231) was > 100 µM. For the same compound, the growth at 1 µM (OVCAR-5 [13]) was 60%, the growth at 10 µM (COLO 205 [14]) was 42.6% and the growth at 10 µM (COLO 205 [15]) was -67%.
